One test deals with 53BP1-Tudor. Put plainly: NMR titration of 53BP1-Tudor with H4 peptide. In kind it is binding. In short, it runs like this: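 0.3 mM 15N-labelled 53BP1-Tudor titrated with unlabelled H4 peptide (synthetic H4K20me2, aa 14-27) from a 15 mM stock and followed by 1H-15N HSQC. In the reverse titration, 0.5 mM 13C/15N-labelled recombinant H4KC20me2 (aa 14-27, dimethyl-lysine analogue) received unlabelled Tudor from a 5 mM stock and was followed by 1H-13C HSQC.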

The next test has as its system 53BP1 IRIF in U2OS cells. Put plainly: 53BP1 IRIF. In kind it is cell-based. Particulars: HDACi 5 hours prior to 10 Gy IR (TSA 0.5 µM), fixed 5 hours later. In short, it runs like this: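 U2OS cells on coverslips were fixed and permeabilized, then incubated with primary antibody against 53BP1, washed in PBST, and incubated with secondary antibody. Coverslips were mounted in DAPI-containing medium. Images were captured on the same day at equal exposure in 8-bit grayscale and analysed on unmodified images.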

Another test deals with H4ac. Put plainly: ChIP-qPCR H4ac at U2OS-DSB-reporter locus. In kind it is cell-based. Conditions: 0.5 μM TSA vs DMSO; DSBs induced by mCherry-LacI-FokI. In short, it runs like this:
(§1)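 U2OS-DSB-reporter cells were given 0.5 μM TSA or DMSO, for 5 h where stated, and DSBs were induced by mCherry-LacI-FokI. Cells were formaldehyde-crosslinked, and chromatin was sonicated to 200–500 bp and immunoprecipitated overnight at 4°C with antibody to 53BP1, BRCA1 or H4ac. After washing and de-crosslinking, SYBR Green qPCR was run at reporter primer sets, quantified against diluted-input standard curves, with S.E.M. and Student t test.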
In general terms: Real-time PCR tracks product formation cycle by cycle.

Another test deals with BRCA1. Put plainly: ChIP-qPCR BRCA1 at U2OS-DSB-reporter locus. In kind it is cell-based. Conditions: 0.5 μM TSA for 5 hours vs DMSO; DSBs induced by mCherry-LacI-FokI. In short, it runs like this:
as §1

For a further test, the system named is 53BP1. Put plainly: ChIP-qPCR 53BP1 at U2OS-DSB-reporter locus. In kind it is cell-based. Particulars: 0.5 μM TSA, 5 hours before DSB induction by mCherry-LacI-FokI; locus p4. In short, it runs like this:
as §1

Test [1] relates to BRCA1 and 53BP1 at subtelomeric chromatin in 293T cells. The test is described as follows: ChIP BRCA1 and 53BP1 at subtelomeric regions, TRF1-FokI. Conditions: 293T cells expressing TRF1-FokI, TSA treatment. Format: cell-based. In short, it runs like this: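 293T cells were transfected with a TRF1-FokI plasmid; controls lacked TRF1-FokI. 16 h later cells were cross-linked in 1% formaldehyde for 10 min and quenched with 0.125 M glycine. Chromatin was sonicated to 200–500 bp and immunoprecipitated overnight at 4°C with BRCA1 or 53BP1 antibodies on protein A agarose. After salt/LiCl/TE washes, chromatin was de-crosslinked overnight at 65°C, then subtelomeric SYBR Green qPCR against input standard curves.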

Another test concerns H4K20me2 in U2OS cells. The test is described as follows: Immunoblot of total H4K20me2. In kind it is cell-based. Conditions: acid-eluted histones from U2OS cells, 0.5 μM TSA, 5 hours.
In a further test the test system is RPA. Put plainly: RPA accumulation at LacI-FokI DSBs. Particulars: U2OS-DSB-reporter cells; TSA 0.5 μM vs DMSO; 200 cells per group, at least 2 independent experiments. Format: cell-based. In short, it runs like this: (§2)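 U2OS cells carrying the LacI-FokI DSB reporter were grown in DMEM with 10% calf serum and siRNA-transfected, then analysed 48–72 h later. DSBs were induced with mCherry-LacI-FokI, with DMSO or 0.5 μM TSA. Coverslips were fixed, permeabilised and immunostained for RPA or Rad51, then mounted with DAPI. The mCherry signal marked the damaged area, where focus presence or intensity was scored after background subtraction per cell.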

The test system of a further test is Rad51. The test is described as follows: Rad51 accumulation at LacI-FokI DSBs. Particulars: U2OS-DSB-reporter cells; TSA 0.5 μM vs DMSO; 200 cells per group, at least 2 independent experiments. In kind it is cell-based. In short, it runs like this: as §2
In test [2] the test system is 53BP1 −/− mouse embryonic fibroblasts. Put plainly: Metaphase spreads, radial chromosomes, 53BP1 −/− MEFs. Particulars: TIP60 siRNA + Olaparib; 53BP1 −/− vs 53BP1 +/+ MEFs. In kind it is cell-based. In short, it runs like this: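 53BP1+/+ and 53BP1−/− MEFs were transfected with control or mouse TIP60 siRNA using RNAiMax, analysed 48–72 h later, and treated with Olaparib. Cells were arrested with 0.5 μM nocodazole for 3–4 h, swollen in 75 mM KCl, fixed on ice in 3:1 methanol/acetic acid, dropped onto slides at 55°C and Giemsa-stained. Metaphases were scored for radial chromosomes, with significance by Fisher's exact test.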

The subject of a further test is U2OS cells. Put plainly: Survival following Olaparib. In kind it is cell-based. Conditions: percentage survival.
A further test deals with BRCA1 mutant cells. Particulars: ref [39],[40], cited from earlier work.

Consider “non-methylated H4K20 peptide: corresponding non-methylated peptide, control”, for which the “Trp1495 indole HN shift, in words” value with 53BP1-Tudor (^1H-^15N HSQC, 53BP1-Tudor titrated with non-methylated peptide, vs H4K20me2) is “markedly reduced”.
For `CC(/C=C/C(=O)NO)=C\[C@@H](C)C(=O)c1ccc(N(C)C)cc1` [TSA, trichostatin A], in the test on 53BP1 IRIF in U2OS cells, the “53BP1 IRIF” value is listed as “strongly reduced”. Further, the “H4 acetylation (H4ac)” value in the test on H4ac is listed as “elevated”. Moreover, in the test on BRCA1, the “increase in BRCA1 occupancy” value is roughly 4 fold. For the same compound, the 53BP1 association result in the test on 53BP1 is “diminished”. In test [1], the “response of BRCA1 and 53BP1 at subtelomeric chromatin” value is on record as “divergent response”. In addition, the “total H4K20me2” value in the test on H4K20me2 in U2OS cells is given as “did not affect”. In addition, the “RPA accumulation at the LacI-FokI reporter after RVB1 or TIP60 knockdown” value with RPA is on record as “restored”. Also, the “Rad51 accumulation at the LacI-FokI reporter after RVB1 or TIP60 knockdown” value in the test on Rad51 is reported as “restored”.
With `O=C(c1cc(Cc2n[nH]c(=O)c3ccccc23)ccc1F)N1CCN(C(=O)C2CC2)CC1` [Olaparib], the “impact of TIP60 knockdown on radial chromosome formation by 53BP1 nullizygosity” value in test [2] is on record as “strongly mitigated”. For the same compound, in the test on U2OS cells (TIP60 and 53BP1 siRNA), the “sensitivity to Olaparib, TIP60 deficiency with accompanying 53BP1 knockdown” value is given as “reversed”. The “sensitivity to Olaparib, TIP60 deficiency” value with U2OS cells (TIP60 siRNA) was “hypersensitivity”. Further, the “sensitivity to Olaparib, BRCA1 mutation with 53BP1 nullizygosity” value with BRCA1 mutant cells (BRCA1 mutation and 53BP1 nullizygosity) is recorded as “reversed”. Besides, the “sensitivity to Olaparib, BRCA1 mutation” value in the test with BRCA1 mutant cells (BRCA1 mutation) is “hypersensitivity”.
As to “H4K20me2: H4K20me2 peptide (aa 14-27) chemically synthesized”, the “shifts of Trp1495 side chain resonances” value in the test with 53BP1-Tudor (^1H-^13C HSQC, 298 K, pH 7.0) is “large downfield shifts”. Also, the “downfield shift of Trp1495 indole HN proton” value in the test on 53BP1-Tudor (^1H-^15N HSQC, 0.3 mM ^15N-labeled 53BP1-Tudor, 298 K, 25 mM sodium phosphate, pH 7.0) is 0.8 p.p.m. In the test with 53BP1-Tudor (^1H-^15N HSQC, 298 K, 25 mM sodium phosphate, pH 7.0), the “changes in chemical shift of 53BP1-Tudor binding cage residues (Trp1495, Tyr1502, Phe1519, Asp1521, Tyr1523)” value was “pronounced changes in chemical shift”.

The values above are taken from PMC3594358 (Nature structural & molecular biology, 2013).
